These results are taken from ChEMBL document CHEMBL1135471, “Sugar-modified conjugated diene analogues of adenosine and uridine: synthesis, interaction with S-adenosyl-L-homocysteine hydrolase, and antiviral and cytostatic effects” (J Med Chem, 2002).

As a reminder, the CC50 is the concentration at which the toxic effect on the cells reaches its halfway point. A high value points to better tolerance by the cells. As a reminder, the pEC50 is the EC50 on a negative log10 scale, so that one unit is a factor of ten. A lower pEC50 goes with a high EC50. Broadly, the pKi is −log10 of the Ki, conventionally taken in molar units.

One experiment concerns Coxsackievirus B4. The experiment in a line: Minimum cytotoxic concentration against Coxsackie B4 virus in HeLa cell cultures. It is filed as functional.
The test system of the next experiment is E6SM. The experiment can be described thus: Minimum concentration required to cause a microscopically detectable alteration of normal cell morphology in human embryonic skin muscle (E6SM) cell cultures. It is filed as functional. Particulars: for minimal effective concentration: read-out: MEC. The essentials:
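E6SM cell cultures were examined by microscopy. The value is the minimum concentration giving a detectable alteration of normal cell morphology.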

Experiment [1] deals with Human immunodeficiency virus 1. The experiment can be described thus: Cytostatic concentration against […] virus strains IIIB and ROD, in T-lymphocytic MT-4 cells. It is filed as functional. The conditions noted are these: Human immunodeficiency virus 1, MT4. In a few lines: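 T-lymphocytic MT-4 cells were tested alongside HIV-1 IIIB and HIV-2 ROD antiviral assays. The CC50 is the 50% cytostatic concentration for the MT-4 cells.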

A further experiment deals with Human alphaherpesvirus 1. The experiment can be described thus: Activity against herpes simplex virus 1 (HSV-1) strain KOS, was determined; No activity. The class given is functional, organism-based.
Experiment [2] has as its system Human alphaherpesvirus 2. The experiment in a line: Activity against herpes simplex virus 2 (HSV-2) […], was determined; No activity. The class given is functional, organism-based.
Experiment [3] relates to Vero. The experiment can be described thus: Activity was evaluated in vero cell cultures; Cytotoxic. The class given is functional, cell-based. The conditions noted are these: Chlorocebus sabaeus.
In experiment [4] the test system is Respiratory syncytial virus. The experiment can be described thus: Minimum cytotoxic concentration against respiratory syncytial virus in HeLa cell cultures. The class given is functional.
Experiment [5] relates to Vaccinia virus. The experiment in a line: Minimum cytotoxic concentration against vaccinia virus, was determined. It is filed as functional, organism-based. The conditions noted are these: Orthopoxvirus vaccinia.
The subject of experiment [6] is Vesicular stomatitis virus. The experiment in a line: Minimum cytotoxic concentration against vesicular stomatitis virus in HeLa cell cultures. It is filed as functional.
The next experiment has as its system Human betaherpesvirus 5. The experiment can be described thus: 50 % effective concentration against cytomegalo virus (CMV). It is filed as functional, organism-based. The essentials:
(§1)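 Human embryonic lung (HEL) cells were used against CMV strains AD-169 and Davis and VZV strains YS, OKA, 07/1 and YS/R. EC50 values are for the antiviral effect. The minimum cytotoxic concentration and CC50 for HEL cells were measured alongside.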

Experiment [7] is described as follows: Minimum cytotoxic concentration against Coxsackie B4 virus in HeLa cell cultures, was determined. The class given is functional, Coxsackievirus B4.
The subject of experiment [8] is Human alphaherpesvirus 2. The experiment in a line: Activity against herpes simplex virus 2 (HSV-2) strain G, was determined; No activity. It is filed as functional, organism-based.
The target in experiment [9] is T1, Adenosylhomocysteinase (Homo sapiens, UniProt P23526). The experiment can be described thus: Inhibitory constant for S-adenosyl-homocysteine hydrolase, was determined using Kitz and Wilson equation {Kobs = Kinact. [I]/(Ki + [I])}.
Target sequence in this assay (P23526 whole entry): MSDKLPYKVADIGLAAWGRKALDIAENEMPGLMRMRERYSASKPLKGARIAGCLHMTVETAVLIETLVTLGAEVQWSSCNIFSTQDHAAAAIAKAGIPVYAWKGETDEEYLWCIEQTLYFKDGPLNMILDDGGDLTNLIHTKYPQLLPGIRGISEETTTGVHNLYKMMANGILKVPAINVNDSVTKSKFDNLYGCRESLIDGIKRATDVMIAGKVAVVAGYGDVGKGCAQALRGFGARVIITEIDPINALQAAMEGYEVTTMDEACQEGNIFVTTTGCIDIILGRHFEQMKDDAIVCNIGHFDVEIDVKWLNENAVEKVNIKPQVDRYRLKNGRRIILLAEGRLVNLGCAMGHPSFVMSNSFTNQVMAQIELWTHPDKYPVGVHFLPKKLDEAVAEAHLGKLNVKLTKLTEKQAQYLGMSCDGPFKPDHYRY
Experiment [10] has as its target T1, Adenosylhomocysteinase. The experiment in a line: Inactivation constant for S-adenosyl-homocysteine hydrolase, was determined using Kitz and Wilson equation {Kobs = Kinact. [I]/(Ki + [I])}.
Target sequence in this assay (P23526 2-432 limits assumed): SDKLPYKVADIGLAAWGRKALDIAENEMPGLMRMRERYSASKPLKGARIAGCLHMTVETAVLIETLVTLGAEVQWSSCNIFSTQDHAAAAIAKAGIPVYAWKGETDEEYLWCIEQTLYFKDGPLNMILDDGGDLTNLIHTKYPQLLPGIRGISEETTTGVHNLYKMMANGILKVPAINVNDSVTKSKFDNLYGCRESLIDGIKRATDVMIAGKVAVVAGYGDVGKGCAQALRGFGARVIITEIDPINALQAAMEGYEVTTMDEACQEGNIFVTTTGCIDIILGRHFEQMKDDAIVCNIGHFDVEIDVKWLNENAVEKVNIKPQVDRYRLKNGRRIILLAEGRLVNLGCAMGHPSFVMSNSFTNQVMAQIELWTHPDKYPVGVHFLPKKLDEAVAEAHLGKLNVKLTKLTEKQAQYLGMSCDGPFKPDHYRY
In experiment [11] the target is T1, Adenosylhomocysteinase. The experiment can be described thus: Percent NAD+ content after incubation of S-adenosyl-homocysteine hydrolase (5.8 uM) with 100 uM of compound at 37 degree C for 20 min. It is filed as functional. In a few lines: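 Enzyme in 50 mM potassium phosphate pH 7.2 with 1 mM EDTA. After the inhibitor step, cofactors were released with 5 N HClO4. NAD+ was quantified by C18 RP-HPLC at 258 nm, using a 2–98% acetonitrile gradient over 25 min against 25 mM phosphate pH 3.2 containing 10 mM heptane sulfonic acid.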
Target sequence in this assay (P23526 2-432 limits assumed): as above

For experiment [12], the target named is T1, Adenosylhomocysteinase. The experiment can be described thus: Percent S-adenosyl-homocysteine hydrolase (210 nM) activity remaining after incubating with 100 uM at 37 degree C for 20 minutes. The essentials:
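Human enzyme preincubated with compound in 50 mM potassium phosphate pH 7.2, 1 mM EDTA. Residual activity measured in the synthetic direction: 1 mM Ado plus 1 mM Hcy, 37 °C, 1 min, stopped with HClO4. AdoHcy quantified by RP-HPLC at 258 nm. Duplicate determinations averaged.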
Target sequence in this assay (P23526 2-432 limits assumed): as above

Experiment [13] relates to Vero. The experiment in a line: Antiviral activity (cytotoxicity) was evaluated in vero cell cultures. It is filed as functional, Chlorocebus sabaeus.
The nature of experiment [14]: Minimum cytotoxic concentration against respiratory syncytial virus in HeLa cell cultures, was determined. The class given is functional.
Experiment [15] has as its system Vaccinia virus. The experiment can be described thus: Activity against vaccinia virus, was determined; No activity. The class given is functional, organism-based. The conditions noted are these: Orthopoxvirus vaccinia.
Experiment [16] relates to Vesicular stomatitis virus. The experiment can be described thus: Activity against vesicular stomatitis virus, was determined; No activity. The class given is functional, organism-based.
The nature of experiment [17]: Minimum cytotoxic concentration against vesicular stomatitis virus in HeLa cell cultures, was determined. It is filed as functional.
In experiment [18] the test system is HEL. The experiment can be described thus: Minimum cytotoxic concentration determined in embryonic lung (HEL) cells. The class given is functional, Homo sapiens. In a few lines:
as §1

In experiment [19] the target is T1, Adenosylhomocysteinase. The experiment can be described thus: Percent NAD+ content after incubation of AS-adenosylhomocysteine hydrolase (5.8 uM) with 100 uM of compound at 37 degree C for 20 min. The class given is functional. The essentials: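 Human AdoHcy hydrolase at 5.8 μM was preincubated with 100 μM inhibitor in 50 mM potassium phosphate, pH 7.2, with 1 mM EDTA, at 37 °C for 20 min. Cofactors were released with HClO4. NAD+ was quantified by C18 RP-HPLC (25 mM phosphate pH 3.2 with heptane sulfonic acid; acetonitrile gradient) with detection at 258 nm. Values are % NAD+ remaining.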
Target sequence in this assay (P23526 2-432 limits assumed): as above

Experiment [20] deals with HEL. The experiment in a line: 50 % cytotoxic concentration for human embryonic lung (HEL) cells. The class given is functional. In a few lines:
as §1

For a further experiment, the system named is Human alphaherpesvirus 3. The experiment can be described thus: 50 % effective concentration against Varicella-Zoster virus (VZV) was determined. It is filed as functional, organism-based. In a few lines: as §1
Experiment [21] has as its system Vero. The experiment can be described thus: Antiviral activity was evaluated in vero cell cultures. The class given is functional. Particulars: Chlorocebus sabaeus.
The test system of experiment [22] is HEL. The experiment can be described thus: Minimum cytotoxic concentration determined in embryonic lung (HEL) cells against human CMV, strains AD-169 and Davis and VZV, strains YS, OKA, 07/1, and YS/R. The class given is functional. The essentials: as §1
The target in experiment [23] is T1, Adenosylhomocysteinase. The experiment can be described thus: Inactivation constant for aS-adenosylhomocysteine hydrolase, was determined using Kitz and Wilson equation {Kobs = Kinact. [I]/(Ki + [I])}.
Target sequence in this assay (P23526 2-432 limits assumed): as above

pEC50, pKi: −log10 of the molar value. Active and inactive are the calls of the source. The calls are words filed in the database; no cut-off is given here.

For the compound `O=c1ccn(C2O[C@H](/C=C/C=C(Br)Br)[C@@H](O)[C@H]2O)c(=O)[nH]1` (some centres undefined), the MCC50 result (in the experiment on Coxsackievirus B4; in experiment [4]; in [6]) was “>=200 uM” each time. The MEC50 in the experiment on E6SM is over 40 µM. The CC50 in experiment [1] worked out at 300 µM. The “antiviral activity against HSV-1” value with Human alphaherpesvirus 1 is “inactive”. For the same compound, the MCC50 entry in the experiment on Human alphaherpesvirus 2 [2] and in the experiment with Vaccinia virus [5] was “inactive” throughout. Besides, the Activity result in the experiment on Vero [3] is “Toxic”.
Take `CCOC(=O)/C=C\C=C\[C@H]1OC(n2cnc3c(N)ncnc32)[C@H](O)[C@@H]1O` (some centres undefined): the pEC50 in the experiment on Human betaherpesvirus 5 was 4.74. Besides, the MCC50 (in experiment [7]; in the experiment on Vero [13]; in [14]; in experiment [17]) was over 200 µM in each case. In the experiment on E6SM, this compound had an MEC50 of over 40 µM. For the same compound, the CC50 in experiment [1] turned out to be 160 µM. Further, the “antiviral activity against HSV-1” value in the experiment with Human alphaherpesvirus 1 was “inactive”. Also, the “Antiviral activity against HSV-2” value in the experiment on Human alphaherpesvirus 2 [8] is “inactive”. Further, the pKi on Adenosylhomocysteinase [9] is 4.86. Besides, the K inact on Adenosylhomocysteinase [10] is 0.59 min⁻¹. On Adenosylhomocysteinase [11], the NAD+ content was found to be 36.2%. The compound also displayed an Activity at Adenosylhomocysteinase [12] of 1.8%. The antiviral activity entry (in the experiment on Vaccinia virus [15]; in experiment [16]) was “inactive” in each case.
`Nc1ncnc2c1ncn2C1O[C@H](/C=C/C=C(Br)Br)[C@@H](O)[C@H]1O` (some centres undefined): the MCC50 in experiment [7] is over 35 µM; in the experiment on HEL [18], 45 µM; in the experiment with Vero [13], over 35000 µM; in experiment [14] it was over 35 µM; in experiment [17], over 35 µM. For the same compound, the MEC50 in the experiment with E6SM was 6.7 µM. The CC50 stood at 11 µM in experiment [1] and 54 µM in the experiment with HEL [20]. Further, the “antiviral activity against HSV-1” value in the experiment with Human alphaherpesvirus 1 is “inactive”. For the same compound, the “Antiviral activity against HSV-2” value with Human alphaherpesvirus 2 [8] was “inactive”. Also, the NAD+ content on Adenosylhomocysteinase [19] was found to be 93.1%. The same compound registered an Activity at Adenosylhomocysteinase [12] of 48%. Moreover, the antiviral activity result (in the experiment with Vaccinia virus [15]; in [16]) was “inactive” in each case.
For the compound `CCOC(=O)/C=C\C=C\[C@H]1OC(n2ccc(=O)[nH]c2=O)[C@H](O)[C@@H]1O` (some centres undefined), the MCC50 in experiment [7], in [14] and in [17] was over 200 µM each time. Also, the minimal effective concentration with E6SM was over 40 µM. Moreover, in experiment [1], the half-maximal cytotoxic concentration (CC50) was 40 µM. Moreover, in the experiment with Human alphaherpesvirus 1, the “antiviral activity against HSV-1” value is “inactive”. In the experiment on Human alphaherpesvirus 2 [8], the “Antiviral activity against HSV-2” value is “inactive”. Besides, the pEC50 with Human alphaherpesvirus 3 was 5.00. The MCC with Vero [21] was over 200 µM. In addition, the antiviral activity result (with Vaccinia virus [15]; in experiment [16]) was “inactive” throughout.
Regarding `CCOC(=O)/C=C/C=C/[C@H]1OC(n2ccc(=O)[nH]c2=O)[C@H](O)[C@@H]1O` (some centres undefined), the MCC50 in experiment [7], in experiment [14] and in experiment [17] was over 200 µM throughout. The minimal effective concentration with E6SM is over 40 µM. This compound returned a CC50 in [1] of over 370 µM. For the same compound, the “antiviral activity against HSV-1” value in the experiment on Human alphaherpesvirus 1 was “inactive”. Moreover, the “Antiviral activity against HSV-2” value in the experiment on Human alphaherpesvirus 2 [8] is “inactive”. The compound also had an MCC in the experiment with Vero [21] of over 200 µM. Moreover, the antiviral activity result (with Vaccinia virus [15]; in experiment [16]) was “inactive” each time.
In the case of `CCOC(=O)/C=C/C=C/[C@H]1OC(n2cnc3c(N)ncnc32)[C@H](O)[C@@H]1O` (some centres undefined), the MCC50 in [7] is over 200 µM; in the experiment on HEL [22] it was over 120 µM; in the experiment on Vero [13] it was over 200 µM; in experiment [14], over 200 µM; in experiment [17] it was over 200 µM. In the experiment on E6SM, the MEC50 is over 40 µM. For the same compound, the midpoint of cytotoxicity in experiment [1], the CC50, lay at 175 µM. Further, the “antiviral activity against HSV-1” value with Human alphaherpesvirus 1 was “inactive”. Further, in the experiment with Human alphaherpesvirus 2 [8], the “Antiviral activity against HSV-2” value is “inactive”. At Adenosylhomocysteinase [9], the pKi was 5.00. In addition, the K inact on Adenosylhomocysteinase [23] is 0.7 min⁻¹. The NAD+ content on Adenosylhomocysteinase [11] came out at 25.9%. This compound had an Activity on Adenosylhomocysteinase [12] of 3.6%. Besides, the antiviral activity result (in the experiment with Vaccinia virus [15]; in [16]) was “inactive” in each case.
